The target in data set [1] is T1, Amine oxidase [flavin-containing] A (Homo sapiens, UniProt P21397).
T1 sequence (P21397 whole entry): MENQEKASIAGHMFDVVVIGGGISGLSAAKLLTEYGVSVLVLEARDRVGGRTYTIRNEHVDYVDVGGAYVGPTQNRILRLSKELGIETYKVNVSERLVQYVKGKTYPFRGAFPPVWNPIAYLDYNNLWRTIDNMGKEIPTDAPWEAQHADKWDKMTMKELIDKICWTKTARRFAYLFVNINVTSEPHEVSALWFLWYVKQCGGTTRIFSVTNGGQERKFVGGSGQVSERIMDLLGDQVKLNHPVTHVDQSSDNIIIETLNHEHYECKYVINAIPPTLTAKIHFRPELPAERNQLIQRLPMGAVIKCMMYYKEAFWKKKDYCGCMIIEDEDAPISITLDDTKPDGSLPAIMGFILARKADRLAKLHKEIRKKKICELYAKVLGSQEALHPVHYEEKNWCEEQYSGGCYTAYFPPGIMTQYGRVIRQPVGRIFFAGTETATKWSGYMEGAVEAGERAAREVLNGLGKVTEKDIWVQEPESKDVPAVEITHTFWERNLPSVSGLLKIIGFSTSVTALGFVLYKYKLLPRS
The data set is described as follows: Inhibition of human MAO-A assessed as inhibition of p-tyramine oxidation to p-hydroxyphenyl-acetaldehyde at 100 uM after 15 mins by fluorimetric method. As to conditions: 0.25 h; call rule not given here.

For a further data set, the species on record is Homo sapiens. Put plainly: Selectivity index, ratio of IC50 for human MAO-A to IC50 for human MAO-B.
For data set [2], the target named is T2, Amine oxidase [flavin-containing] B (Homo sapiens, UniProt P27338).
T2 sequence (P27338 whole entry): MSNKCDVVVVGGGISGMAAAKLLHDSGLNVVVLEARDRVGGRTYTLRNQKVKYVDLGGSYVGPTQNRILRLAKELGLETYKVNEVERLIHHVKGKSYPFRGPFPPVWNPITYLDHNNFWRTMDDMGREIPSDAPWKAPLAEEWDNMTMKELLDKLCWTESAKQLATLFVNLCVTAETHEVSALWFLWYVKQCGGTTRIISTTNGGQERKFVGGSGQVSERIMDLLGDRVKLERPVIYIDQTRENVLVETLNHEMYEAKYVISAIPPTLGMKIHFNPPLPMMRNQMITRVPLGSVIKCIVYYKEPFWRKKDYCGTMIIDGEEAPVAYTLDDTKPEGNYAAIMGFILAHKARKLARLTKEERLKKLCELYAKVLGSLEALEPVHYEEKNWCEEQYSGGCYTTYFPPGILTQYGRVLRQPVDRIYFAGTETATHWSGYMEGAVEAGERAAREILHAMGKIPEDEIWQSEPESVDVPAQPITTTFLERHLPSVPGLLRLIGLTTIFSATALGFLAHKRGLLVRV
The data set is described as follows: Inhibition of human MAO-B assessed as inhibition of p-tyramine oxidation to p-hydroxyphenyl-acetaldehyde after 15 mins by fluorimetric method.

In data set [3] the target is T2, Amine oxidase [flavin-containing] B. The data set is described as follows: Inhibition of human MAO-B assessed as inhibition of p-tyramine oxidation to p-hydroxyphenyl-acetaldehyde at 100 uM after 15 mins by fluorimetric method. Particulars: 0.25 h. The essentials:
(§1)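 Microsomal recombinant hMAO-A or hMAO-B from baculovirus-infected BTI-TN5B1-4 insect cells. Enzyme was set to oxidize 165 pmol p-tyramine/min (MAO-A 1.1 μg, MAO-B 7.5 μg protein). It was preincubated with compound 15 min at 37 C in 0.05 M sodium phosphate, pH 7.4. Reaction started with final 200 μM Amplex Red, 1 U/mL HRP and 1 mM p-tyramine. H2O2-derived resorufin fluorescence (ex 545/em 590) read over 15 min at 37 C, background-subtracted, against vehicle controls. Highest concentration 100 μM or 1 mM; mean ± SEM, n = 5.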

For data set [4], the target named is T1, Amine oxidase [flavin-containing] A. The data set is described as follows: Inhibition of human MAO-A assessed as inhibition of p-tyramine oxidation to p-hydroxyphenyl-acetaldehyde after 15 mins by fluorimetric method. A digest of the protocol: as §1
Data set [5] deals with T2, Amine oxidase [flavin-containing] B. The data set is described as follows: Reversible inhibition of human MAOB expressed assessed as inhibition of p-tyramine oxidation to p-hydroxyphenyl-acetaldehyde at 100 uM measured before repeated washing by centrifugation-ultrafiltration method. A digest of the protocol: (§2)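 Recombinant hMAO-B preincubated with a single compound concentration for 15 min at 37 C in 0.05 M sodium phosphate, pH 7.4. One aliquot kept at 4 C, unwashed. The rest was ultrafiltered through a 30 kDa membrane (9000g, 20 min, 4 C), resuspended and spun twice more.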

Data set [6] has the same target. Put plainly: Irreversible inhibition of human MAOB expressed assessed as inhibition of p-tyramine oxidation to p-hydroxyphenyl-acetaldehyde at 100 uM measured after repeated washing by centrifugation-ultrafiltration method. The essentials:
as §2

Data set [7] has the same target. Put plainly: Inhibition of human MAO-B assessed as inhibition of p-tyramine oxidation to p-hydroxyphenyl-acetaldehyde at 1 mM after 15 mins by fluorimetric method. Particulars: 0.25 h, 1000 µM. The essentials: as §1

Broadly, the IC50 is the concentration that gives 50% inhibition. For the molecule `O=C(Nc1ccc(C(F)(F)F)cc1)c1coc2ccccc2c1=O`, the “inhibition (INH)” value in data set [1] was “Not Active”. For the same molecule, the Ratio IC50 in the data set listed under Homo sapiens is > 909. For the same molecule, the 50% inhibitory concentration (IC50) in data set [2] turned out to be 110 nM.

For the molecule `O=C(NC1CCCCC1)c1coc2ccccc2c1=O`, in data set [1], the “inhibition (INH)” value is “Not Active”. Moreover, the Ratio IC50 in the data set listed under Homo sapiens is > 107. In addition, the IC50 in data set [2] came to 930 nM.

Take `O=C(Nc1ccccc1)c1cc(=O)c2ccccc2o1`: the “inhibition (INH)” value in data set [3] and in data set [1] was “Not Active” each time.

In the case of `COc1ccc(NC(=O)c2coc3ccccc3c2=O)cc1OC`, the “inhibition (INH)” value in data set [1] is on record as “Not Active”. For the same molecule, in the data set filed under Homo sapiens, the Ratio IC50 is > 43. The IC50 in data set [2] was found to be 2330 nM.

With `O=C(Nc1ccc(O)c(O)c1)c1cc(=O)c2ccccc2o1`, the Ratio IC50 in the data set listed under Homo sapiens worked out at 0.071. Further, the IC50 in data set [2] was determined as 2660 nM; in data set [4], 190 nM.

Regarding `O=C(Nc1ccc([N+](=O)[O-])cc1)c1coc2ccccc2c1=O`, the Ratio IC50 in the data set listed under Homo sapiens is 0.94. The IC50 came out at 11800 nM in data set [2] and 11100 nM in data set [4].

Regarding `O=C(Nc1ccc(O)cc1)c1cc(=O)c2ccccc2o1`, the Ratio IC50 in the data set listed under Homo sapiens is 1.6. Besides, the IC50 was determined as 41900 nM in data set [2] and 65200 nM in data set [4].

`O=C(Nc1ccc(OC(F)(F)F)cc1)c1cc(=O)c2ccccc2o1`: the “inhibition (INH)” value in data set [3] and in data set [1] was “Not Active” throughout.

Consider `O=C(Nc1ccc(O)c(O)c1)c1coc2ccccc2c1=O`, for which the Ratio IC50 in the data set filed under Homo sapiens turned out to be 2.7. For the same molecule, the figures for the half-inhibitory concentration (IC50) in data set [2] and in data set [4] were 160 nM and 430 nM, respectively.

Regarding `COc1ccc(NC(=O)c2coc3ccccc3c2=O)cc1O`, in the data set filed under Homo sapiens, the Ratio IC50 worked out at 110. The results for the concentration for half-maximal inhibition (IC50) in data set [2] and in data set [4] were 76 nM and 8340 nM, respectively.

On to `O=C(Nc1ccc(C(F)(F)F)cc1)c1cc(=O)c2ccccc2o1`, for which the “inhibition (INH)” value in data set [3] and in data set [1] was “Not Active” each time.

A word on the inhibition: it is the relative decrease from the control value, in per cent. In the case of `O=C(Nc1ccc(O)cc1)c1coc2ccccc2c1=O`, the figures for the inhibition at 100 µM in data set [5] and in data set [6] were 60.3% and 23.5%, respectively. Further, in the data set listed under Homo sapiens, the Ratio IC50 was determined as 74. For the same molecule, the values for the IC50 in data set [2] and in data set [4] were 64 nM and 4760 nM, respectively.

For the molecule `CCCNC(=O)c1cc(=O)c2ccccc2o1`, the “inhibition (INH)” value in data set [1] and in data set [7] was “Not Active” each time.

`CCCNC(=O)c1coc2ccccc2c1=O`: the “inhibition (INH)” value in data set [1] is “Not Active”. Moreover, the Ratio IC50 in the data set filed under Homo sapiens was > 2.7. Also, in data set [2], the IC50 came to 37700 nM.

As to `COc1ccc(NC(=O)c2cc(=O)c3ccccc3o2)cc1OC`, the “inhibition (INH)” value in data set [3] and in data set [1] was “Not Active” throughout.

On to `COc1ccc(NC(=O)c2cc(=O)c3ccccc3o2)cc1O`, for which the “inhibition (INH)” value in data set [3] and in data set [1] was “Not Active” in each case.

Turning to `O=C(NC1CCCCC1)c1cc(=O)c2ccccc2o1`, the “inhibition (INH)” value in data set [1] and in data set [7] was “Not Active” each time.

Turning to `O=C(Nc1ccc([N+](=O)[O-])cc1)c1cc(=O)c2ccccc2o1`, the “inhibition (INH)” value in data set [3] and in data set [1] was “Not Active” each time.

With `O=C(Nc1ccc(OC(F)(F)F)cc1)c1coc2ccccc2c1=O`, in data set [1], the “inhibition (INH)” value was “Not Active”. Also, in the data set filed under Homo sapiens, the Ratio IC50 was > 93. Also, the IC50 in data set [2] turned out to be 1080 nM.

As to `O=C(Nc1ccc(Cl)cc1)c1cc(=O)c2ccccc2o1`, the “inhibition (INH)” value in data set [3] and in data set [1] was “Not Active” each time.

The values are drawn from ChEMBL document CHEMBL1811774, “Chromone, a privileged scaffold for the development of monoamine oxidase inhibitors” (J Med Chem, 2011).
